ChEMBL document CHEMBL2396535, “Synthesis and biological evaluation of 18F-labled 2-phenylindole derivatives as PET imaging probes for β-amyloid plaques” (Bioorg Med Chem, 2013)
Each block holds one compound with its values, some of them ahead of it.

What was measured:
[1] = molecular target: Amyloid-beta precursor protein (Homo sapiens, UniProt P05067); test: Displacement of [125I]IMPY from amyloid beta (1 to 42) (unknown origin) after 3 hrs by gamma counting analysis
In short: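 Test compound ranged over 10^-4 to 10^-8.5 in ethanol, in 0.05% BSA, 1 mL total. Incubation was 3 h at room temperature, then GF/B filtration and gamma counting. IC50 came from three independent experiments, and Ki was derived by Cheng–Prusoff.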

[2] = Ratio of drug level in brain to blood in ICR mouse after 2 mins; type: ADME, tissue-based; conditions: brain and blood, read-out: BBR
In short: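 Male ICR mice (5 weeks) received the ¹⁸F tracer (740–1110 kBq/mL) in saline with 10% EtOH by tail-vein injection. Five mice per time point were sacrificed at 2, 10, 30 and 60 min. Organs were removed, weighed and gamma-counted, and expressed as %ID/g. The ratio is brain %ID/g over blood %ID/g at 2 min.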

[3] = tested on: Brain; test: Ratio of drug level in brain after 2 mins to drug level in brain after 60 mins in ICR mouse; type: ADME, tissue-based; conditions: in vivo
In short: (§1)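 Male normal ICR mice (5 weeks old), n = 5 per time point, received a tail-vein injection of [18F] tracer (740–1110 kBq/mL) in saline containing 10% EtOH. Mice were sacrificed at 2, 10, 30 and 60 min. Organs were removed, weighed and gamma-counted, and data were expressed as %ID/g.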

[4] = tested on: Intestine; test: Biodistribution in ICR mouse intestine assessed per organ at 740 to 1110 kBq/mL, iv measured 60 mins post-injection by gamma counting analysis; type: ADME, organism-based; conditions: in vivo, 1 h; in short: as §1
[5] = tested on: Intestine; test: Biodistribution in ICR mouse intestine assessed per organ at 740 to 1110 kBq/mL, iv measured 30 mins post-injection by gamma counting analysis; type: ADME, organism-based; conditions: in vivo, 0.5 h; in short: as §1
[6] = tested on: Intestine; test: Biodistribution in ICR mouse intestine assessed per organ at 740 to 1110 kBq/mL, iv measured 10 mins post-injection by gamma counting analysis; type: ADME, organism-based; conditions: in vivo; in short: as §1
[7] = tested on: Intestine; test: Biodistribution in ICR mouse intestine assessed per organ at 740 to 1110 kBq/mL, iv measured 2 mins post-injection by gamma counting analysis; type: ADME, organism-based; conditions: in vivo; in short: as §1
[8] = tested on: Stomach; test: Biodistribution in ICR mouse stomach assessed per organ at 740 to 1110 kBq/mL, iv measured 60 mins post-injection by gamma counting analysis; type: ADME, organism-based; conditions: in vivo, 1 h; in short: as §1
[9] = tested on: Stomach; test: Biodistribution in ICR mouse stomach assessed per organ at 740 to 1110 kBq/mL, iv measured 30 mins post-injection by gamma counting analysis; type: ADME, organism-based; conditions: in vivo, 0.5 h; in short: as §1
[10] = tested on: Stomach; test: Biodistribution in ICR mouse stomach assessed per organ at 740 to 1110 kBq/mL, iv measured 10 mins post-injection by gamma counting analysis; type: ADME, organism-based; conditions: in vivo; in short: as §1
[11] = tested on: Stomach; test: Biodistribution in ICR mouse stomach assessed per organ at 740 to 1110 kBq/mL, iv measured 2 mins post-injection by gamma counting analysis; type: ADME, organism-based; conditions: in vivo; in short: as §1
[12] = tested on: Bone; test: Biodistribution in ICR mouse bone assessed per gram of tissue at 740 to 1110 kBq/mL, iv measured 60 mins post-injection by gamma counting analysis; type: ADME, organism-based, Bone element; conditions: in vivo, 1 h; in short: as §1
[13] = tested on: Bone; test: Biodistribution in ICR mouse bone assessed per gram of tissue at 740 to 1110 kBq/mL, iv measured 30 mins post-injection by gamma counting analysis; type: ADME, organism-based, Bone element; conditions: in vivo, 0.5 h; in short: as §1
[14] = tested on: Bone; test: Biodistribution in ICR mouse bone assessed per gram of tissue at 740 to 1110 kBq/mL, iv measured 10 mins post-injection by gamma counting analysis; type: ADME, organism-based, Bone element; conditions: in vivo; in short: as §1
[15] = tested on: Bone; test: Biodistribution in ICR mouse bone assessed per gram of tissue at 740 to 1110 kBq/mL, iv measured 2 mins post-injection by gamma counting analysis; type: ADME, organism-based, Bone element; conditions: in vivo; in short: as §1
[16] = tested on: Kidney; test: Biodistribution in ICR mouse kidney assessed per gram of tissue at 740 to 1110 kBq/mL, iv measured 60 mins post-injection by gamma counting analysis; type: ADME, organism-based; conditions: in vivo, 1 h; in short: as §1
[17] = tested on: Kidney; test: Biodistribution in ICR mouse kidney assessed per gram of tissue at 740 to 1110 kBq/mL, iv measured 30 mins post-injection by gamma counting analysis; type: ADME, organism-based; conditions: in vivo, 0.5 h; in short: as §1
[18] = tested on: Kidney; test: Biodistribution in ICR mouse kidney assessed per gram of tissue at 740 to 1110 kBq/mL, iv measured 10 mins post-injection by gamma counting analysis; type: ADME, organism-based; conditions: in vivo; in short: as §1
[19] = tested on: Kidney; test: Biodistribution in ICR mouse kidney assessed per gram of tissue at 740 to 1110 kBq/mL, iv measured 2 mins post-injection by gamma counting analysis; type: ADME, organism-based; conditions: in vivo; in short: as §1
[20] = tested on: Lung; test: Biodistribution in ICR mouse lung assessed per gram of tissue at 740 to 1110 kBq/mL, iv measured 60 mins post-injection by gamma counting analysis; type: ADME, organism-based; conditions: in vivo, 1 h; in short: as §1
[21] = tested on: Lung; test: Biodistribution in ICR mouse lung assessed per gram of tissue at 740 to 1110 kBq/mL, iv measured 30 mins post-injection by gamma counting analysis; type: ADME, organism-based; conditions: in vivo, 0.5 h; in short: as §1
[22] = tested on: Lung; test: Biodistribution in ICR mouse lung assessed per gram of tissue at 740 to 1110 kBq/mL, iv measured 10 mins post-injection by gamma counting analysis; type: ADME, organism-based; conditions: in vivo; in short: as §1
[23] = tested on: Lung; test: Biodistribution in ICR mouse lung assessed per gram of tissue at 740 to 1110 kBq/mL, iv measured 2 mins post-injection by gamma counting analysis; type: ADME, organism-based; conditions: in vivo; in short: as §1
[24] = tested on: Spleen; test: Biodistribution in ICR mouse spleen assessed per gram of tissue at 740 to 1110 kBq/mL, iv measured 60 mins post-injection by gamma counting analysis; type: ADME, organism-based; conditions: in vivo, 1 h; in short: as §1
[25] = tested on: Spleen; test: Biodistribution in ICR mouse spleen assessed per gram of tissue at 740 to 1110 kBq/mL, iv measured 30 mins post-injection by gamma counting analysis; type: ADME, organism-based; conditions: in vivo, 0.5 h; in short: as §1
[26] = tested on: Spleen; test: Biodistribution in ICR mouse spleen assessed per gram of tissue at 740 to 1110 kBq/mL, iv measured 10 mins post-injection by gamma counting analysis; type: ADME, organism-based; conditions: in vivo; in short: as §1
[27] = tested on: Spleen; test: Biodistribution in ICR mouse spleen assessed per gram of tissue at 740 to 1110 kBq/mL, iv measured 2 mins post-injection by gamma counting analysis; type: ADME, organism-based; conditions: in vivo; in short: as §1
[28] = tested on: Liver; test: Biodistribution in ICR mouse liver assessed per gram of tissue at 740 to 1110 kBq/mL, iv measured 60 mins post-injection by gamma counting analysis; type: ADME, organism-based; conditions: in vivo, 1 h; in short: as §1
[29] = tested on: Liver; test: Biodistribution in ICR mouse liver assessed per gram of tissue at 740 to 1110 kBq/mL, iv measured 30 mins post-injection by gamma counting analysis; type: ADME, organism-based; conditions: in vivo, 0.5 h; in short: as §1
[30] = tested on: Liver; test: Biodistribution in ICR mouse liver assessed per gram of tissue at 740 to 1110 kBq/mL, iv measured 10 mins post-injection by gamma counting analysis; type: ADME, organism-based; conditions: in vivo; in short: as §1
[31] = tested on: Liver; test: Biodistribution in ICR mouse liver assessed per gram of tissue at 740 to 1110 kBq/mL, iv measured 2 mins post-injection by gamma counting analysis; type: ADME, organism-based; conditions: in vivo; in short: as §1
[32] = tested on: Heart; test: Biodistribution in ICR mouse heart assessed per gram of tissue at 740 to 1110 kBq/mL, iv measured 60 mins post-injection by gamma counting analysis; type: ADME, organism-based; conditions: in vivo, 1 h; in short: as §1
[33] = tested on: Heart; test: Biodistribution in ICR mouse heart assessed per gram of tissue at 740 to 1110 kBq/mL, iv measured 30 mins post-injection by gamma counting analysis; type: ADME, organism-based; conditions: in vivo, 0.5 h; in short: as §1
[34] = tested on: Heart; test: Biodistribution in ICR mouse heart assessed per gram of tissue at 740 to 1110 kBq/mL, iv measured 10 mins post-injection by gamma counting analysis; type: ADME, organism-based; conditions: in vivo; in short: as §1
[35] = tested on: Heart; test: Biodistribution in ICR mouse heart assessed per gram of tissue at 740 to 1110 kBq/mL, iv measured 2 mins post-injection by gamma counting analysis; type: ADME, organism-based; conditions: in vivo; in short: as §1
[36] = tested on: Brain; test: Biodistribution in ICR mouse brain assessed per gram of tissue at 740 to 1110 kBq/mL, iv measured 60 mins post-injection by gamma counting analysis; type: ADME, organism-based; conditions: in vivo, 1 h; in short: as §1
[37] = tested on: Brain; test: Biodistribution in ICR mouse brain assessed per gram of tissue at 740 to 1110 kBq/mL, iv measured 30 mins post-injection by gamma counting analysis; type: ADME, organism-based; conditions: in vivo, 0.5 h; in short: as §1
[38] = tested on: Brain; test: Biodistribution in ICR mouse brain assessed per gram of tissue at 740 to 1110 kBq/mL, iv measured 10 mins post-injection by gamma counting analysis; type: ADME, organism-based; conditions: in vivo; in short: as §1
[39] = tested on: Blood; test: Biodistribution in ICR mouse blood assessed per gram of tissue at 740 to 1110 kBq/mL, iv measured 60 mins post-injection by gamma counting analysis; type: ADME, organism-based; conditions: in vivo, 1 h; in short: as §1
[40] = tested on: Brain; test: Biodistribution in ICR mouse brain assessed per gram of tissue at 740 to 1110 kBq/mL, iv measured 2 mins post-injection by gamma counting analysis; type: ADME, organism-based; conditions: in vivo; in short: as §1
[41] = tested on: Blood; test: Biodistribution in ICR mouse blood assessed per gram of tissue at 740 to 1110 kBq/mL, iv measured 30 mins post-injection by gamma counting analysis; type: ADME, organism-based; conditions: in vivo, 0.5 h; in short: as §1
[42] = tested on: Blood; test: Biodistribution in ICR mouse blood assessed per gram of tissue at 740 to 1110 kBq/mL, iv measured 10 mins post-injection by gamma counting analysis; type: ADME, organism-based; conditions: in vivo; in short: as §1
[43] = tested on: Blood; test: Biodistribution in ICR mouse blood assessed per gram of tissue at 740 to 1110 kBq/mL, iv measured 2 mins post-injection by gamma counting analysis; type: ADME, organism-based; conditions: in vivo; in short: as §1
[44] = Partition coefficient, log D of the compound in n-octanol-PBS […] at pH 7.4; type: physicochemical
In short: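 [18F] tracer (1110 kBq) was added to 3.0 g n-octanol plus 3.0 g PBS (0.05 M, pH 7.4), vortexed 3 min at room temperature, then centrifuged 5 min at 3000 rpm.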

Sequence of Amyloid-beta precursor protein (P05067 whole entry): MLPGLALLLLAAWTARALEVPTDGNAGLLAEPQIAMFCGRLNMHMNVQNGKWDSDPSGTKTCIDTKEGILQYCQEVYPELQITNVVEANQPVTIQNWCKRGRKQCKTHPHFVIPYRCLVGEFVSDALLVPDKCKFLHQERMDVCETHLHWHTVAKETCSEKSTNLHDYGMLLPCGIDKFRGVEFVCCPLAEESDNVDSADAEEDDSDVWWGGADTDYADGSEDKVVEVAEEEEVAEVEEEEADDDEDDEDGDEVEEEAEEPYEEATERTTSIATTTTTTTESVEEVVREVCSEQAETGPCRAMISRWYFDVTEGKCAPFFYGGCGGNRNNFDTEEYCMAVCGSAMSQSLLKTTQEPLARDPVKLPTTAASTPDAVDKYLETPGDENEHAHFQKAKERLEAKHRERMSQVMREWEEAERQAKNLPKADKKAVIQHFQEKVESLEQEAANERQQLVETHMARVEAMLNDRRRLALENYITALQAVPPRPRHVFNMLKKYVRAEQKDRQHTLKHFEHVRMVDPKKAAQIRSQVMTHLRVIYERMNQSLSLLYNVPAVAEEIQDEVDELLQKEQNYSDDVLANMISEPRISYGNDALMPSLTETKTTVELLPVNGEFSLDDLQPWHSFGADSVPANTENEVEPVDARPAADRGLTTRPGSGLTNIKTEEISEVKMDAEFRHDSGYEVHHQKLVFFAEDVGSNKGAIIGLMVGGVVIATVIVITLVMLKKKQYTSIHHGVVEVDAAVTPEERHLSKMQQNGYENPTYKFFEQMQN

Compound: COc1ccc(-c2cc3cc([125I])ccc3[nH]2)cc1
Kp at 2 min [2]: 0.59
Ratio [3]: 1.82

Compound: CNc1ccc(-c2cc3cc([125I])ccc3[nH]2)cc1
Kp at 2 min [2]: 0.29
Ratio [3]: 1.33

Compound: CN(CCCF)c1ccc(-c2cc3ccccc3[nH]2)cc1
Ki [1]: 0.0315 µM

Now from value to compound:

Ki [1]: 0.117 µM
Compound: CN(CCF)c1ccc(-c2cc3ccccc3n2C)cc1

Ki [1]: 1.1 µM
Compound: Cn1c(-c2ccc(NCCCF)cc2)cc2ccccc21

Kp at 2 min [2]: 1.72
Ratio [3]: 2.1
Drug uptake [4]: 11.04 %ID
Drug uptake [5]: 9 %ID
Drug uptake [6]: 9.06 %ID
Drug uptake [7]: 6.5 %ID
Drug uptake [8]: 1.09 %ID
Drug uptake [9]: 1.43 %ID
Drug uptake [10]: 1.54 %ID
Drug uptake [11]: 1.38 %ID
Drug uptake [12]: 9.71 %ID
Drug uptake [13]: 5.95 %ID
Drug uptake [14]: 4.13 %ID
Drug uptake [15]: 2.05 %ID
Drug uptake [16]: 3.54 %ID
Drug uptake [17]: 4.17 %ID
Drug uptake [18]: 5.62 %ID
Drug uptake [19]: 9.66 %ID
Drug uptake [20]: 3.57 %ID
Drug uptake [21]: 4.27 %ID
Drug uptake [22]: 5.81 %ID
Drug uptake [23]: 6.57 %ID
Drug uptake [24]: 2.71 %ID
Drug uptake [25]: 3.23 %ID
Drug uptake [26]: 3.97 %ID
Drug uptake [27]: 2.73 %ID
Drug uptake [28]: 4.15 %ID
Drug uptake [29]: 4.86 %ID
Drug uptake [30]: 8.38 %ID
Drug uptake [31]: 10.47 %ID
Drug uptake [32]: 3.81 %ID
Drug uptake [33]: 3.71 %ID
Drug uptake [34]: 4.95 %ID
Drug uptake [35]: 6.76 %ID
Drug uptake [36]: 2.77 %ID
Drug uptake [37]: 3.41 %ID
Drug uptake [38]: 5.07 %ID
Drug uptake [39]: 4.37 %ID
Drug uptake [40]: 5.82 %ID
Drug uptake [41]: 4.21 %ID
Drug uptake [42]: 3.81 %ID
Drug uptake [43]: 3.38 %ID
logD [44]: 3.61
Compound: CN(CC[18F])c1ccc(-c2cc3ccccc3[nH]2)cc1
